Data: ChEMBL document CHEMBL4130384, “Design, synthesis and biological evaluation of novel 2-methoxyestradiol analogs as dual selective estrogen receptor modulators (SERMs) and antiangiogenic agents” (Eur J Med Chem, 2017)
The source made the active and inactive calls. The rule behind the calls is not given here.

What was measured:
HUVEC = assay: Antiproliferative activity against HUVEC after 48 hrs by MTT assay; assay type: functional, cell-based; conditions: Homo sapiens
In short: (§1)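 Cells grown in RPMI1640 with 10% FBS and penicillin/streptomycin at 37 °C, 5% CO2. Seeded at 1 × 10^5/mL, grown 24 h, then exposed to compound at 1 × 10^-4 to 1 × 10^-7 mol/L for 48 h. Controls received medium with 1% DMSO. MTT 4 h, formazan dissolved in DMSO, absorbance at 490 nm; IC50 derived.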

Ishikawa [1] = assay: Antiproliferative activity against human Ishikawa cells assessed as suppression of proliferation at 10 uM after 48 hrs by MTT assay relative to control; assay type: functional
Ishikawa [2] = assay: Antiproliferative activity against human Ishikawa cells after 48 hrs by MTT assay; assay type: functional, cell-based; in short: as §1
HepG2 = assay: Antiproliferative activity against human HepG2 cells after 48 hrs by MTT assay; assay type: functional, cell-based; conditions: HepG2, 48 h; in short: as §1
MCF7 [3] = assay: Antiproliferative activity against human MCF7 cells after 48 hrs by MTT assay; assay type: functional, cell-based; conditions: MCF7, 48 h; in short: as §1
PC-3 = assay: Antiproliferative activity against human PC3 cells after 48 hrs by MTT assay; assay type: functional, cell-based; conditions: PC-3, 48 h; in short: as §1
MCF7 [4] = assay: Effect on AIM2 mRNA expression in human MCF7 cells at 2 uM by RT-PCR method; assay type: functional, cell-based
In short: (§2)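 AIM2 mRNA, an ER-independent reference transcript, measured in treated MCF-7 cells by real-time PCR. Normalized to GAPDH and quantified by the ΔΔCT method. Mean ± SD, n = 3.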

MCF7 [5] = assay: Cell cycle arrest in human MCF7 cells assessed as G0/G1 phase accumulation at 1 uM after 6 hrs by propidium iodide staining based flow cytometry (reference value: 42.62%); assay type: functional
In short: (§3)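 MCF-7 cells plated at 3 × 10^5 per well and left overnight, then treated in serum-free medium with a DMSO reference control. Cells fixed in 70% ice-cold ethanol, washed in PBS, stained with propidium iodide at 4 °C. Flow cytometry gave percentages in G1, S and G2/M phases. Mean ± SEM of three independent experiments.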

MCF7 [6] = assay: Cell cycle arrest in human MCF7 cells assessed as S phase accumulation at 2 uM after 6 hrs by propidium iodide staining based flow cytometry (reference value: 33.14%); assay type: functional; in short: as §3
MCF7 [7] = assay: Cell cycle arrest in human MCF7 cells assessed as G0/G1 phase accumulation at 2 uM after 6 hrs by propidium iodide staining based flow cytometry (reference value: 42.62%); assay type: functional; in short: as §3
MCF7 [8] = assay: Cell cycle arrest in human MCF7 cells assessed as G2/M phase accumulation after 6 hrs by propidium iodide staining based flow cytometry; assay type: functional; in short: as §3
MCF7 [9] = assay: Cell cycle arrest in human MCF7 cells assessed as S phase accumulation at 1 uM after 6 hrs by propidium iodide staining based flow cytometry (reference value: 33.14%); assay type: functional; in short: as §3
MCF7 [10] = assay: Effect on AIM2 mRNA expression in human MCF7 cells at 0.5 to 2 uM by RT-PCR method; assay type: functional, cell-based; in short: as §2
MCF7 [11] = assay: Cell cycle arrest in human MCF7 cells assessed as G2/M phase accumulation at 1 uM after 6 hrs by propidium iodide staining based flow cytometry (reference value: 22.46%); assay type: functional; in short: as §3
MCF7 [12] = assay: Cell cycle arrest in human MCF7 cells assessed as G2/M phase accumulation at 2 uM after 6 hrs by propidium iodide staining based flow cytometry (reference value: 22.46%); assay type: functional; in short: as §3
Chorioallantoic membrane [13] = assay: In vivo antiangiogenic activity in chicken fertilized egg chorioallantoic membrane at 40 uM after 72 hrs; assay type: functional, organism-based; conditions: Gallus gallus
In short: (§4)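 Fertilized eggs incubated 7 days at 37 °C, 5% CO2, with saturated humidity. A ~1 cm2 shell window exposed the CAM. Compounds in DMSO were applied on sterile methyl cellulose filter papers placed on the CAM, with PBS as blank. Window taped shut, eggs incubated 72 h at 37 °C, 60% relative humidity.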

Chorioallantoic membrane [14] = assay: In vivo antiangiogenic activity in chicken fertilized egg chorioallantoic membrane after 72 hrs; assay type: functional, organism-based; conditions: Gallus gallus; in short: as §4
[15] = molecular target: T1, Estrogen receptor (Homo sapiens) (UniProt P03372); assay: Inhibition of estrogen receptor in human MCF7 cells assessed as inhibition of estradiol-induced PgR mRNA expression by RT-PCR method relative to control; assay type: cell-based
T1 sequence (whole entry): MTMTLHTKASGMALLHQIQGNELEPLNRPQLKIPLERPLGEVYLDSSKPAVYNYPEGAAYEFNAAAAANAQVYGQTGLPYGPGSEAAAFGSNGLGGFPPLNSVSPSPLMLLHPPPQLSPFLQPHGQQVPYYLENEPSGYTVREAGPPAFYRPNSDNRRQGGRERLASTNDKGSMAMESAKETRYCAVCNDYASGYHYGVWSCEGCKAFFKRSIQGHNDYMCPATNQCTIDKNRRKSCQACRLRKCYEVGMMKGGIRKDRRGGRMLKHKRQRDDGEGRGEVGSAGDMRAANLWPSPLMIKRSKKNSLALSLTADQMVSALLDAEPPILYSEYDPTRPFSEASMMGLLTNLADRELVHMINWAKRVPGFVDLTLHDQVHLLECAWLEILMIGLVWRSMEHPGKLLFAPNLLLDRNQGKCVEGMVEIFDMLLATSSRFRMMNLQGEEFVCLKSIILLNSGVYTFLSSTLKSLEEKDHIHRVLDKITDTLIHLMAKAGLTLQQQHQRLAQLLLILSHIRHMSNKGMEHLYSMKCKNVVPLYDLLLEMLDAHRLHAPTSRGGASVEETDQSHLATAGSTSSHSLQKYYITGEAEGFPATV
In short: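 MCF-7 cells stimulated with 10 nM E2 and co-treated with compound. PgR mRNA measured by real-time PCR, normalized to GAPDH and quantified by the ΔΔCT method. The 10 nM E2 level was set as 100%. Mean ± SD, n = 3.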

SMILES	IC50 (HepG2)	IC50 (MCF7 [3])	IC50 (PC-3)	inhibition [15]	IC50 (HUVEC)	Activity (Ishikawa [1])	IC50 (Ishikawa [2])	Activity (MCF7 [4])	Activity (MCF7 [5])	Activity (MCF7 [6])	Activity (MCF7 [7])	Activity (MCF7 [8])	Activity (MCF7 [9])	Activity (MCF7 [10])	Activity (MCF7 [11])	Activity (MCF7 [12])	Activity (Chorioallantoic membrane [13])	Activity (Chorioallantoic membrane [14])
COCOc1ccc2c(c1)CC[C@@H]1[C@@H]2[C@H](OC(=O)c2ccc(NC(=O)CN(C)C)cc2)C[C@]2(C)[C@@H](OCOC)CC[C@@H]12	23.5 µM	28 µM	17.6 µM		17.7 µM	Active	28.5 µM											
CC/C(=C(\c1ccccc1)c1ccc(OCCN(C)C)cc1)c1ccccc1 [TAMOXIFEN]						-60.1%		inactive										
CN1CCN(CC(=O)Nc2ccc(C(=O)O[C@@H]3C[C@]4(C)[C@@H](O)CC[C@H]4[C@@H]4CCc5cc(O)ccc5[C@H]43)cc2)CC1	15.1 µM	29.6 µM	19.4 µM		37 µM	Active	9.66 µM											
CN(C)CC(=O)Nc1ccc(C(=O)O[C@@H]2C[C@]3(C)[C@@H](O)CC[C@H]3[C@@H]3CCc4cc(O)ccc4[C@H]32)cc1	8.92 µM	47.2 µM	23.4 µM		32 µM	Active	37.5 µM											
COc1ccc2c(c1)CC[C@@H]1[C@@H]2[C@H](OC(=O)c2ccc(NC(=O)CN3CCN(C)CC3)cc2)C[C@]2(C)[C@@H](OC)CC[C@@H]12	8.12 µM	12.9 µM	18.1 µM		5.88 µM	Active	7.52 µM											
COc1ccc2c(c1)CC[C@@H]1[C@@H]2[C@H](OC(=O)c2ccc(NC(=O)CN3CCCC3)cc2)C[C@]2(C)[C@@H](OC)CC[C@@H]12	8.64 µM	13.7 µM	10.6 µM		3.69 µM	Active	4.79 µM											
COc1cc2c(cc1O)CC[C@@H]1[C@@H]2CC[C@]2(C)[C@@H](O)CC[C@@H]12 [2-METHOXYESTRADIOL]	11 µM	6.01 µM	12.3 µM		14.2 µM	Active	8.96 µM											
C[C@]12C[C@@H](OC(=O)c3ccc(NC(=O)CN4CCCC4)cc3)[C@@H]3c4ccc(O)cc4CC[C@H]3[C@@H]1CC[C@@H]2O	21.1 µM	34.7 µM	39.1 µM		36.1 µM	Active	17.3 µM											
COCOc1ccc2c(c1)CC[C@@H]1[C@@H]2[C@H](OC(=O)c2ccc(NC(=O)CN3CCCC3)cc2)C[C@]2(C)[C@@H](OCOC)CC[C@@H]12	25.4 µM	14.3 µM	17.1 µM		9.28 µM	Active	7.3 µM											

More lines, main results first:

IC50 (HepG2)	IC50 (MCF7 [3])	IC50 (PC-3)	inhibition [15]	SMILES	IC50 (HUVEC)	Activity (Ishikawa [1])	IC50 (Ishikawa [2])	Activity (MCF7 [4])	Activity (MCF7 [5])	Activity (MCF7 [6])	Activity (MCF7 [7])	Activity (MCF7 [8])	Activity (MCF7 [9])	Activity (MCF7 [10])	Activity (MCF7 [11])	Activity (MCF7 [12])	Activity (Chorioallantoic membrane [13])	Activity (Chorioallantoic membrane [14])
1.78 µM	28.2 µM	8.94 µM		COc1cc2c(cc1OC)[C@@H]1[C@@H](CC2)[C@@H]2CC[C@H](OC)[C@@]2(C)C[C@H]1OC(=O)c1ccc(NC(=O)CN(C)C)cc1	5.88 µM	Active	6.32 µM											
5.22 µM	4.33 µM	4.29 µM	Dose-dependent effect	COc1cc2c(cc1OC)[C@@H]1[C@@H](CC2)[C@@H]2CC[C@H](OC)[C@@]2(C)C[C@H]1OC(=O)c1ccc(NC(=O)CN2CCN(C)CC2)cc1	4.85 µM	Active	5.55 µM		25.95%	33.77%	17.78%	Dose-dependent effect	31.14%	inactive	44.06%	49.19%	Active	Dose-dependent effect
3.05 µM	15 µM	3.74 µM		COc1cc2c(cc1OC)[C@@H]1[C@@H](CC2)[C@@H]2CC[C@H](OC)[C@@]2(C)C[C@H]1OC(=O)c1ccc(NC(=O)CN2CCCC2)cc1	2.63 µM	Active	5.51 µM											
2.73 µM	4.06 µM	2.85 µM	Dose-dependent effect	COCOc1ccc2c(c1)CC[C@@H]1[C@@H]2[C@H](OC(=O)c2ccc(NC(=O)CN3CCN(C)CC3)cc2)C[C@]2(C)[C@@H](OCOC)CC[C@@H]12	5.23 µM	Active	7.75 µM		21.47%	34.57%	14.63%	Dose-dependent effect	34.82%	inactive	41.9%	51.41%	Active	Dose-dependent effect
3.42 µM	34.3 µM	6.49 µM		COc1ccc2c(c1)CC[C@@H]1[C@@H]2[C@H](OC(=O)c2ccc(NC(=O)CN(C)C)cc2)C[C@]2(C)[C@@H](OC)CC[C@@H]12	6.97 µM	Active	15.6 µM											
